# Bioassay records from PubChem BioAssay.
# An excerpt weighted towards active compounds, which were near 0.72% of everything screened.
# mIAP block – blocks mouse intestinal alkaline phosphatase; purified mouse IAP, CDP-Star luminescence, 30 min; inhibition, % at 10 µM; hit rate 0.2% among 330,000; AID 2806;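 active means inhibition of at least 40% at 10 µM in the primary screen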;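 further: plate controls were DMSO with enzyme for no effect and no enzyme wells for full effect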
# bIAP act – intestinal alkaline phosphatase (bovine) activation | purified bovine IAP, CDP-star luminescence, 30 min; active compounds read high; fold of DMSO-control signal, blank-subtracted | activation factor at 20 µM | hit rate 0.17% among 200,000;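 active means activation factor of 2 or more at 20 µM, a signal rise over negative controls twice the positive control's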
# hIAP activ – increases human intestinal alkaline phosphatase activity; purified human IAP, CDP-Star luminescence, 30 min; active compounds read high; 1 = vehicle-only enzyme, 0 = enzyme-free background; hit rate 0.16% among 330,000; activation factor at 10 µM; AID 2524;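 active means activation factor of the enzyme at least 2-fold when tested at 20 µM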
# Target sequence (P09923 whole entry, looked up): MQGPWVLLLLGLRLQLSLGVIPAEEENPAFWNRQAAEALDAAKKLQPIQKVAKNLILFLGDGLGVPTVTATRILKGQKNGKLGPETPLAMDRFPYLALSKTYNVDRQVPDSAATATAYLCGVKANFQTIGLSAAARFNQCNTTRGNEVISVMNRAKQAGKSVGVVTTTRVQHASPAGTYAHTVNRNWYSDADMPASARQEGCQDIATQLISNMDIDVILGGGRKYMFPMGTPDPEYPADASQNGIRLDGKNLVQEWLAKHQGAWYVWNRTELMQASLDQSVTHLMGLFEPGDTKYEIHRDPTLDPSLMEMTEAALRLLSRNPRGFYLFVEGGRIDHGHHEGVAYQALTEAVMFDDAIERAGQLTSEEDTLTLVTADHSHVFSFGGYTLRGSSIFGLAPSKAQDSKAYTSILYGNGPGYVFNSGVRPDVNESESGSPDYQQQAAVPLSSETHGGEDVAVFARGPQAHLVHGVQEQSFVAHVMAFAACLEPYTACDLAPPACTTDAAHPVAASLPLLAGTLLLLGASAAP
# bIAP inhibitor – intestinal alkaline phosphatase (bovine) inhibition. purified bovine IAP, CDP-star luminescence, 30 min. inhibition, % at 20 µM. 190,000 tested, under 10 active. AID 1019;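 active means over 50% inhibition of intestinal alkaline phosphatase at 20 µM in the single-dose screen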
#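 Assay system: bovine IAP enzyme; medium: DEA buffer 100 mM, pH 9.8, with MgCl2 1.0 mM, ZnCl2 0.02 mM; doses: 20 µM single dose; incubation: enzyme reaction for 30 min at room temperature; detection: CDP-star luminescence signal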
# mIAP act – increases mouse intestinal alkaline phosphatase activity. muIAP, CDP-Star luminescence, 30 min; active compounds read high; 1 = vehicle-only enzyme signal, 0 = enzyme-free wells. activation factor at 10 µM. hit rate 0.24% among 330,000. AID 2805;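 active means activation factor of at least 2 at 20 µM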
#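 Assay system: mouse IAP enzyme; Reagent: CDP-Star chemiluminescent phosphatase substrate; Compound: DMSO-dissolved test compounds; Incubation: 30 min, room temperature; Technique: luminescence from enzymatic CDP-Star hydrolysis; Controls: DMSO-only wells and no-enzyme negative control.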
# hIAP inh – human IAP inhibition. hit rate 0.12% among 330,000. inhibition, % at 10 µM. purified IAP, CDP-Star luminescence, 30 min;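 active means inhibition reaching a set limit with compound at 10 µM in the primary screen, cut at about 35% in these data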;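 further: plate controls were DMSO wells with enzyme for no effect and no-enzyme buffer wells for full effect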
# hIAP act confirm – human IAP activation confirmation | activation (%Activity, negative = activation), % at 8.3 µM | hit rate 10% among 880 | purified IAP, CDP-Star luminescence, 30 min; active compounds read low | shares compounds with hIAP activ | AID 434926;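 active means at least twofold enzyme activation in any of six single-dose repeats, which the averaged readout prints as negative percent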
# * hit, by the source's call; i = inactive; nt = no result shown; + = active, no number.
SMILES,mIAP block,bIAP act,hIAP activ,bIAP inhibitor,mIAP act,hIAP inh,hIAP act confirm
NS(=O)(=O)c1ccc2nc(NC(=O)c3ccc4ncsc4c3)sc2c1,-4.1,nt,0.644,nt,1.04,35.6*,-18.8
Cn1c(SCC(=O)NC2CC2)nnc1-c1ccc(Cl)cc1,9.0,nt,1.02,nt,0.91,-2.1,nt
CCCOc1ccc(N2C(=O)C/C(=C\c3ccccc3)C2=O)cc1,-2.4,nt,0.905,nt,1.02,9.5,nt
Cc1ccc(N/C(N)=N/c2nc3c(c(=O)[nH]2)CCCC3)c(C)c1,-26.5,1.5,1.01,-54.0,1.26,-1.2,nt
CNC(=S)NNC(=O)c1cccn(Cc2cccc(Cl)c2)c1=O,18.2,1.3,2.01*,-34.6,0.818,-100.8,5.9
O=C(NNc1ncnc2c1cnn2-c1cccc(Cl)c1)c1ccco1,-2.7,nt,3.36*,nt,1.03,-236.1,-42.2
Cc1cc(C)cc(NC(=S)N2CCCC2)c1,-0.2,nt,0.644,nt,1,35.6*,-26.7
O=C(O)c1ccccc1C(=O)Nc1cc(-c2ccccc2)[nH]n1,11.5,nt,0.614,nt,0.885,38.6*,61.7
COc1ccccc1C1=NN(C2=NN=C(N)Cc3ncnn32)C(O)(C(F)(F)F)C1 (stereo not given),15.5,1.4,2.77*,-42.8,0.845,-176.8,45.2
CC1CCCN(S(=O)(=O)c2ccc3c(c2)CCN3C(=O)C2CCC2)C1 (stereo not given),2.7,1,50.3*,0.1,0.973,i,0.1
Nc1nnc(Cc2cccc(Br)c2)s1,-2.7,nt,2.06*,nt,1.03,-105.8,-40.5
CCc1nnc(NC(=O)CSc2nnc(C)c(=O)n2N)s1,-5.2,nt,0.535,nt,1.05,46.5*,41.3
CN1CCN(CCNC(=O)Cn2c(=O)c3cccn3c3ccc(F)cc32)CC1,7.1,nt,0.614,nt,0.929,38.6*,35.4
CSc1c(C#N)sc(=S)n1-c1ccc(C)cc1,8.0,0.8,0.914,15.5,0.92,8.6,nt
COC(=O)C1=C(C(=O)OC)[C@@H]2N(C)c3ccccc3[C@@]23C[C@@H](CO)N(C(=O)C2CCC2)C3=N1,-9.3,nt,1.21,nt,1.09,-20.9,nt
Cc1ccc(N(CC(O)CN2C(=O)NC(C)(C)C2=O)S(=O)(=O)c2ccc([N+](=O)[O-])cc2)cc1 (stereo not given),8.1,nt,0.611,nt,0.919,38.9*,17.7
CC(=O)N1CCN(S(=O)(=O)c2cccc(C(=O)OCc3ccc(C(C)(C)C)cc3)c2)CC1,9.2,nt,1.1,nt,0.908,-10.1,nt
COc1ccc(C(=O)N2CCN(C(=O)CC(C)C)CC2)cc1OC,4.2,1,1.08,-0.1,0.958,-8.3,nt
CCOC(=O)C1CCN(C(=O)C2(NC(=O)Nc3ccccc3C)CCCCC2)CC1,-7.0,nt,1.21,nt,1.07,-21.0,nt
O=C(COc1ccc2ccccc2c1Br)N1CCCCC1,5.4,nt,0.64,nt,0.946,36.0*,-50.2*
O=C(CN(C(=O)CCC(=O)Nc1nccs1)c1cccc(F)c1)NCc1ccccc1,0.0,nt,1.09,nt,1,-9.0,nt
O=C(NCc1cc([N+](=O)[O-])ccc1O)c1cc(-c2ccncc2)nc2ccccc12,12.9,nt,0.956,nt,0.871,4.4,nt
Cc1ccc2nc(CCc3nc4ccc(C)cc4[nH]3)[nH]c2c1,-5.9,nt,2.33*,nt,1.06,-133.4,-5.1
COc1ccc2c(c1)OC[C@H]1[C@H]2N2C(=O)c3cc(F)ccc3NC(=O)[C@@]2(C)[C@H]1c1ccccc1,14.9,nt,0.978,nt,0.851,2.2,nt
Cc1nc2cc(NCc3nc4ccccc4n3Cc3ccccc3)ccc2n1C,-1.1,1.5,1.16,-52.8,1.01,-15.6,nt
SMILES,mIAP block,bIAP act,hIAP activ,bIAP inhibitor,mIAP act,hIAP inh,hIAP act confirm
COc1cccc(-c2nc(=S)c3c(n2CCCO)CCCC3)c1,-14.4,1,2.38*,-2.7,1.14,-137.7,1.0
CCCC(CCC)C(=O)NCCN1CCOCC1,0.7,1,0.614,3.0,0.993,38.6*,-34.9
Cc1ccc(Cl)cc1NC(=O)C(=O)N/N=C/c1ccc2c(c1)OCO2,6.9,nt,2.16*,nt,0.931,-115.9,40.1
CCOC(=O)c1ccc(Nc2ncnc3nc[nH]c23)cc1,4.0,1.2,1.78,-15.6,0.96,-77.6,nt
Cc1nc(Nc2nc3c(c(=O)[nH]2)CCC3)nc2ccccc12,11.7,nt,2.77*,nt,0.883,-176.8,-77.6*
COC(=O)/C=C1/C(=O)N/C(=N\c2nc(C)cc(C)n2)N1c1ccc(OC)cc1,5.5,1,0.836,2.4,0.945,16.4,nt
OC(CNCc1ccco1)Cn1c2ccc(Br)cc2c2cc(Br)ccc21 (stereo not given),-5.9,0.9,1.01,13.3,1.06,-0.9,nt
C[C@H](CO)N1C[C@H](C)[C@@H](CN(C)C(=O)Nc2ccccc2)Oc2ccc(NC(=O)Nc3ccc(C(F)(F)F)cc3)cc2C1=O,-90.5,nt,0.902,nt,1.91,9.8,nt
Cc1cc(C(=O)Nc2c(C)nn(Cc3ccc(F)cc3)c2C)on1,1.4,1,1.08,-4.3,0.986,-8.4,nt
CC(=O)CCC(=O)NC1CCCc2c1cnn2-c1ccc(C(C)(C)C)cc1 (stereo not given),1.7,nt,0.921,nt,0.983,7.9,nt
CC12CN(C(=S)Nc3ccccc3)CC(C)(CN(C(=S)Nc3ccccc3)C1)C2=O,3.7,1,0.939,3.1,0.963,6.1,nt
CSc1nsc(SC)c1NC(=O)OCc1ccccc1,3.3,0.6,1.08,43.5,0.967,-8.1,nt
CN(CCCC(=O)O)c1ccc(N=Nc2ccc([N+](=O)[O-])cc2)cc1,37.8,nt,0.527,nt,0.622,47.3*,23.7
Cc1nc2c3ccccc3nc(NNC(=O)CCC(=O)N3CCC(C)CC3)n2n1,2.4,nt,2.33*,nt,0.976,-133.3,0.7
Cc1cc(Oc2ccc(=O)n(C)n2)nc(SCc2ccccc2)n1,-4.7,1.1,1.2,-12.0,1.05,-19.8,nt
CCOC(=O)N1N=C(c2ccc(OC)cc2)CC1(O)C(F)(F)F (stereo not given),9.0,1.1,1.19,-7.9,0.91,-19.4,nt
Cc1ccccc1-c1cc2nc(C)c(Cl)c(=O)n2[nH]1,6.0,nt,1.02,nt,0.94,-2.5,nt
COc1cccc(/C=C/C(=O)NCc2ccc3c(c2)OCO3)c1,-4.7,nt,1.06,nt,1.05,-6.3,nt
Cc1cc(C)cc(NC(=S)NC2CC3CCCC(C2)N3CC(C)C)c1 (stereo not given),-38.2,0.9,1.11,14.6,1.38,-10.7,nt
S=C(NCc1ccncc1)Nc1cccc(Cl)c1,-0.4,0.7,1.02,27.7,1,-1.9,nt
CC(C)Cc1ccccc1S(N)(=O)=O,3.7,nt,0.926,nt,0.963,7.4,nt
CCc1cc(Cn2nc(-c3ccccc3)cc2C(=O)O)on1,-5.6,nt,0.881,nt,1.06,11.9,nt
COc1ccccc1/C=C1\S/C(=N/NC(=O)c2cccc(Br)c2)NC1=O,-0.7,1.1,2.45*,-5.2,1.01,-145.1,1.5
CC(C)(C)c1ccc(C(=O)Nc2ccc(CN3CCS(=O)(=O)CC3)cc2)cc1,3.7,nt,0.614,nt,0.963,38.6*,-53.6
